Published values pooled from the literature.
Target: Mitogen-activated protein kinase 13 (MAPK13, Homo sapiens, UniProt O15264)
Sequence (O15264 1-365, as in one of the studies): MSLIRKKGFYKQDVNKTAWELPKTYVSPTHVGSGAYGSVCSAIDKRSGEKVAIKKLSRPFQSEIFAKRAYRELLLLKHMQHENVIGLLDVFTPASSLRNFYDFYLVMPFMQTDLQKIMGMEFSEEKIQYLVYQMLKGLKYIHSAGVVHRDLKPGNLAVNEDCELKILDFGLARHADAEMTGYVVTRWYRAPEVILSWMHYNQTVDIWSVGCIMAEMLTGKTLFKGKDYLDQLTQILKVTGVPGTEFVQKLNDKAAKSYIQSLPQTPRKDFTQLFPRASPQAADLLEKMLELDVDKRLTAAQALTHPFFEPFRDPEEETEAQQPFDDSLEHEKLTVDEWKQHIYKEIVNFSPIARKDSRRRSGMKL

For CC(C)(C)c1cc(C=C(C#N)C#N)cc(Br)c1O, the remaining activity was 98.5% (enzyme activity; inhibitor; 0.5 µM).
For Cn1cc(-c2cc(F)cc(N3CCn4c(cc5c4CCCC5)C3=O)c2CO)cc(Nc2ccc(N3CCN(C4COC4)CC3)cn2)c1=O, the inhibition was 15% (enzyme activity; inhibitor; 0.1 µM).
With COc1cc(Nc2ncc(F)c(Nc3ccc4c(n3)NC(=O)C(C)(C)O4)n2)cc(OC)c1OC the inhibition was 100% (binding; competition with immobilised ligand; 10 µM).
Cn1cc(-c2cccc(N3CCc4c(sc5c4CC(C)(C)C5)C3=O)c2CO)cc(Nc2ccncn2)c1=O gave an inhibition of 5% (enzyme activity; inhibitor; 1 µM).
Cc1nn(C)cc1-c1nc2c(N3CCN(Cc4ccc(Cl)cc4)CC3)c(Cl)cnc2[nH]1 has a remaining binding of 100% (binding; competition with immobilised ligand; 1 µM).
With N#CC1(c2ccccn2)CCN(Cc2cc(C(=O)O)c(=O)n3ccccc23)CC1 the remaining binding was 100% (cell-free assay; competition with immobilised ligand; 1 µM).
With O=c1[nH]c2ccccc2n1C1CCN(Cc2ccc(-c3[nH]c4cc5ncnc5cc4nc3-c3ccccc3)cc2)CC1 the remaining signal was 102% (cell-free assay; 0.5 µM).
With Cn1cncc1[C@](O)(COc1ccc(C#N)cc1-c1ccc(OC(F)(F)F)cc1)c1ccc(C#N)cc1 the remaining binding was 87% (cell-free assay; competition with immobilised ligand; 1 µM).
With COc1ncccc1-c1cnn2ccc(N3CCN(C(=O)OC(C)C)CC3)nc12 the remaining binding was 100% (binding; competition with immobilised ligand; 1 µM).
